ChEMBL document CHEMBL1140966, “Syntheses and evaluation of 3-(3-bromo phenyl)-5-phenyl-1-(thiazolo [4,5-b] quinoxaline-2-yl)-2-pyrazoline derivatives” (Eur J Med Chem, 2008)

Legend:
[1] = tested on: Entamoeba histolytica; experiment: Antiamoebic activity against Entamoeba histolytica HMI:IMSS after 72 hrs by microdilution method; type: functional, organism-based
Outline: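 E. histolytica HMI:IMSS trophozoites grown in TYIS-33 medium. Compounds dissolved in DMSO, made up to 1 mg/ml with medium, then twofold serial dilutions in 96-well plates. 1.7 × 10⁴ viable organisms/well; plates gassed with nitrogen for 10 min, 37 °C for 72 h. Cells methanol-fixed and eosin-stained, dye released with 0.1 N NaOH, OD read at 490 nm. IC50 taken from linear regression of % inhibition vs log dose.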

[2] = Safety index, ratio of IC50 for human kidney epithelial cells to IC50 for Entamoeba histolytica HMI:IMSS; type: toxicity, cell-based, Epithelial cell; settings: read-out: Ratio IC50
Outline: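 Ratio computed as toxicity IC50 in human kidney epithelial cells (concentration killing 50% of cells, MTT) over protozoal IC50 against E. histolytica (concentration killing 50% of amoebae).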

[3] = Cytotoxicity against human kidney epithelial cells after 44 hrs by MTT assay; type: cell-based; settings: Epithelial cell
Outline: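 Transformed human kidney epithelial (Graham) cells kept at 37 °C in 5% CO2. Trypsinized cells adjusted to 0.5 million cells/mL and plated with compound. After 44 h, 2 mM MTT added for a further 4 h, then DMSO added to dissolve formazan. Absorbance read at 540 nm with 690 nm reference; % viability calculated against controls.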

With `CCc1ccccc1C1CC(c2cccc(Br)c2)=NN1C(N)=S` (centres undefined) as the compound, how does the IC50 [1] read?
Its IC50 is 2610 nM.

For `NC(=S)N1N=C(c2cccc(Br)c2)CC1c1cccc(Cl)c1Cl` (centres undefined), which IC50 [1] is on record?
Its IC50 is 560 nM.

Which selectivity ratio [2] does the source give for `CCc1ccccc1C1CC(c2cccc(Br)c2)=NN1c1nc2nc3ccccc3nc2s1` (centres undefined) here?
Its selectivity ratio is over 24.1.

And the IC50 [3]?
Its IC50 is over 60000 nM.

What about the IC50 [1] of the same compound?
Its IC50 is 2490 nM.

For `CC(C)c1ccccc1C1CC(c2cccc(Br)c2)=NN1c1nc2nc3ccccc3nc2s1` (centres undefined), which selectivity ratio [2] is on record?
The selectivity ratio was over 32.1.

What about the IC50 [3] of the same compound?
The IC50 was over 60000 nM.

And the IC50 [1]?
The IC50 was 1870 nM.

Which selectivity ratio [2] does the source give for `Clc1cccc(C2CC(c3cccc(Br)c3)=NN2c2nc3nc4ccccc4nc3s2)c1Cl` (centres undefined) here?
The selectivity ratio was over 85.7.

What about the IC50 [3] of the same compound?
Its IC50 is over 60000 nM.

What about the IC50 [1] of the same compound?
The IC50 was 700 nM.

For `Cc1cc(C)c(/C=C/C(=O)c2cccc(Br)c2)c(C)c1`, which IC50 [1] is on record?
The IC50 was 1800 nM.

Which IC50 [1] does the source give for `Cc1ccc(/C=C/C(=O)c2cccc(Br)c2)cc1` here?
The IC50 was 2490 nM.

Which IC50 [1] does the source give for `O=C(/C=C/c1ccccc1Cl)c1cccc(Br)c1` here?
Its IC50 is 2230 nM.

Which selectivity ratio [2] does the source give for `Brc1cccc(C2=NN(c3nc4nc5ccccc5nc4s3)C(c3ccccc3)C2)c1` (centres undefined) here?
Its selectivity ratio is over 428.

What about the IC50 [3] of the same compound?
Its IC50 is over 60000 nM.

And the IC50 [1]?
Its IC50 is 140 nM.

Which selectivity ratio [2] does the source give for `Brc1cccc(C2=NN(c3nc4nc5ccccc5nc4s3)C(c3c[nH]c4ccccc34)C2)c1` (centres undefined) here?
The selectivity ratio was over 750.

And the IC50 [3]?
Its IC50 is over 60000 nM.

What about the IC50 [1] of the same compound?
Its IC50 is 80 nM.

For `CC(C)c1ccccc1/C=C/C(=O)c1cccc(Br)c1`, which IC50 [1] is on record?
Its IC50 is 1920 nM.

Which IC50 [1] does the source give for `O=C(/C=C/c1ccc(Cl)cc1Cl)c1cccc(Br)c1` here?
The IC50 was 1110 nM.

Which IC50 [1] does the source give for `NC(=S)N1N=C(c2cccc(Br)c2)CC1c1ccccc1` (centres undefined) here?
The IC50 was 190 nM.

With `Cc1ccc(C2CC(c3cccc(Br)c3)=NN2C(N)=S)cc1` (centres undefined) as the compound, how does the IC50 [1] read?
Its IC50 is 4380 nM.

With `Cc1cc(C)c(C2CC(c3cccc(Br)c3)=NN2C(N)=S)c(C)c1` (centres undefined) as the compound, how does the IC50 [1] read?
Its IC50 is 1710 nM.

Which selectivity ratio [2] does the source give for `Cc1ccc(C2CC(c3cccc(Br)c3)=NN2c2nc3nc4ccccc4nc3s2)cc1` (centres undefined) here?
The selectivity ratio was over 600.

And the IC50 [3]?
Its IC50 is over 60000 nM.

What about the IC50 [1] of the same compound?
Its IC50 is 100 nM.

What does the source list for `Cc1cc(C)c(C2CC(c3cccc(Br)c3)=NN2c2nc3nc4ccccc4nc3s2)c(C)c1` (centres undefined)?
selectivity ratio [2]: > 46.5; IC50 [3]: > 60000 nM; IC50 [1]: 1290 nM

With `Clc1ccccc1C1CC(c2cccc(Br)c2)=NN1c1nc2nc3ccccc3nc2s1` (centres undefined) as the compound, how does the selectivity ratio [2] read?
The selectivity ratio was over 88.2.

What about the IC50 [3] of the same compound?
Its IC50 is over 60000 nM.

What about the IC50 [1] of the same compound?
The IC50 was 680 nM.

For `NC(=S)N1N=C(c2cccc(Br)c2)CC1c1ccccc1Cl` (centres undefined), which IC50 [1] is on record?
Its IC50 is 1900 nM.

Which IC50 [1] does the source give for `NC(=S)N1N=C(c2cccc(Br)c2)CC1c1c[nH]c2ccccc12` (centres undefined) here?
The IC50 was 2280 nM.

Which IC50 [1] does the source give for `CC(C)c1ccccc1C1CC(c2cccc(Br)c2)=NN1C(N)=S` (centres undefined) here?
Its IC50 is 2340 nM.

For `Cc1ncc([N+](=O)[O-])n1CCO` [METRONIDAZOLE], which selectivity ratio [2] is on record?
The selectivity ratio was over 55.5.

What about the IC50 [3] of the same compound?
Its IC50 is over 100000 nM.
